ChEMBL document CHEMBL3596168, “Novel inhibitors of RANKL-induced osteoclastogenesis: Design, synthesis, and biological evaluation of 6-(2,4-difluorophenyl)-3-phenyl-2H-benzo[e][1,3]oxazine-2,4(3H)-diones” (Bioorg Med Chem, 2015)
Calls of active or inactive are those of the source. The calls are words filed in the database; no cut-off is given here.

Columns and labels:
[1] = biological target: T1, Tumor necrosis factor ligand superfamily member 11 (Mus musculus) (UniProt O35235); assay: Inhibition of recombinant mouse RANKL-induced TRAP activity in mouse RAW264.7 cells using 4-nitrophenyl phosphate as TRAP substrate preincubated for 4 days followed by substrate addition measured after 15 mins by ELISA reader analysis; assay type: cell-based
T1 sequence (whole entry): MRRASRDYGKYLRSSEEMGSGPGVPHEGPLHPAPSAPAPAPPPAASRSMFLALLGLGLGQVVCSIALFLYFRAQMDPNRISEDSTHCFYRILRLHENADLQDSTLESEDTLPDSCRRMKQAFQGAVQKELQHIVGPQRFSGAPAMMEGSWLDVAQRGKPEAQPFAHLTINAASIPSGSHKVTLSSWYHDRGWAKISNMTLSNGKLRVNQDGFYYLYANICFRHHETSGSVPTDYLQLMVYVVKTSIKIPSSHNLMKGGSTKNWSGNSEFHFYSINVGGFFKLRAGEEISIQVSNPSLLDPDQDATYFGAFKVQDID
Procedure, shortened: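 RAW264.7 cells (2 × 10⁴ per well) were cultured 4 days in α-MEM with 10% FBS, 2 mM L-glutamine and murine RANKL 100 ng/mL, with or without compound. Cells were lysed in 0.1% Triton X-100/50 mM Tris-HCl pH 7.2 on ice. They were incubated with 2 mg/mL 4-nitrophenyl phosphate in 0.09 M citrate for 15 min at 37 °C, stopped with 0.1 N NaOH, and read at 405 nm. Protein was measured by BCA.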

[2] = biological target: T1, Tumor necrosis factor ligand superfamily member 11 (Mus musculus); assay: Inhibition of recombinant mouse RANKL-induced osteoclastogenesis of mouse RAW264.7 cells assessed as suppression of cathepsin K mRNA expression at 2.5 to 5 uM preincubated for 1 hr followed by RANKL addition measured after 24 hrs by RT-PCR analysis; assay type: cell-based
Procedure, shortened: (§1)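 RAW264.7 cells (1 × 10⁵ per dish) were serum-starved 24 h in α-MEM, pretreated with compound for 1 h, then given RANKL (100 ng/mL) for 24 h. Total RNA (2 µg) was reverse-transcribed with oligo(dT) and amplified with mouse-specific primers. Products were resolved on 1.5% agarose with EtBr and densities normalized to GAPDH, as % of control. At least two independent experiments.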

[3] = biological target: T1, Tumor necrosis factor ligand superfamily member 11 (Mus musculus); assay: Inhibition of recombinant mouse RANKL-induced osteoclastogenesis of mouse RAW264.7 cells assessed as suppression of c-fos mRNA expression at 2.5 to 5 uM preincubated for 1 hr followed by RANKL addition measured after 24 hrs by RT-PCR analysis; assay type: cell-based; procedure, shortened: as §1
[4] = biological target: T1, Tumor necrosis factor ligand superfamily member 11 (Mus musculus); assay: Inhibition of recombinant mouse RANKL-induced osteoclastogenesis of mouse RAW264.7 cells assessed as suppression of NFATc1 mRNA expression at 2.5 to 5 uM preincubated for 1 hr followed by RANKL addition measured after 24 hrs by RT-PCR analysis; assay type: cell-based; procedure, shortened: as §1
[5] = biological target: T1, Tumor necrosis factor ligand superfamily member 11 (Mus musculus); assay: Inhibition of recombinant mouse RANKL-induced osteoclastogenesis of mouse RAW264.7 cells assessed as reduction of TRAP-positive multinucleated cells at 5 uM after 4 days by light microscopic analysis relative to control; assay type: cell-based
Procedure, shortened: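 RAW264.7 cells were cultured 4 days in α-MEM with 10% FBS, 2 mM L-glutamine and RANKL 100 ng/mL, with or without compound at 5 µM. Medium was changed on day 2. Cells were fixed in acetone/citrate/formaldehyde and stained for TRAP for 1 h at 37 °C. TRAP+ cells with three or more nuclei were counted by light microscopy. Inhibition = 100% − MNCs (%). At least three independent experiments.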

[6] = Cytotoxicity against mouse RAW264.7 cells assessed as cell viability at 5 uM after 24 hrs by MTT assay relative to control; assay type: cell-based; settings: read-out: Activity
Procedure, shortened: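 RAW264.7 cells, 1 × 10⁴ per well in DMEM with 10% FBS, were exposed to compounds for 24 h. MTT (500 µg/mL) was then added for 1 h at 37 °C, formazan was dissolved in DMSO, and absorbance was read at 540 nm. Viability at 5 µM is relative to untreated control. At least three independent experiments, mean ± SD.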

[7] = biological target: T1, Tumor necrosis factor ligand superfamily member 11 (Mus musculus); assay: Inhibition of recombinant mouse RANKL-induced osteoclastogenesis of mouse RAW264.7 cells assessed as suppression of TRAP mRNA expression at 2.5 to 5 uM preincubated for 1 hr followed by RANKL addition measured after 24 hrs by RT-PCR analysis; assay type: cell-based; procedure, shortened: as §1
[8] = biological target: T1, Tumor necrosis factor ligand superfamily member 11 (Mus musculus); assay: Inhibition of recombinant mouse RANKL-induced bone resorptive activity of mature osteoclasts derived from mouse RAW264.7 cells assessed as attenuation of resorbing pit formation on dentine slices after 4 days by toluidine blue staining assay; assay type: tissue-based
Procedure, shortened: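 Cells (1 × 10⁴ per well) were seeded on dentine slices in α-MEM with 10% FBS, 2 mM L-glutamine and RANKL 100 ng/mL, plus compound at 7.5, 5 or 2.5 µM. Medium was refreshed every 2 days. On day 4 cells were removed with 1 M NH₄OH and slices stained with 0.1% toluidine blue. Resorbed/total area was expressed as % of control, from more than 6 slices.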

[9] = biological target: T1, Tumor necrosis factor ligand superfamily member 11 (Mus musculus); assay: Inhibition of recombinant mouse RANKL-induced NF-kappaB expression in nuclear extracts of mouse RAW264.7 cells assessed as decrease in ratio of NF-kappaB to TBP level at 5 uM preincubated for 1 hr followed by RANKL addition measured after 24 hrs by Western blot analysis relative to control
Procedure, shortened: (§2)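 RAW264.7 cells (1 × 10⁵ per dish) grew in DMEM/10% FBS for 24 h. They were pretreated with compound in α-MEM/10% FBS for 1 h, then given RANKL (100 ng/mL) for 24 h. Nuclear extracts (18 µg protein) were run on 12% SDS–PAGE and immunoblotted for NF-κB p65, NFATc1 and TBP (loading reference) with ECL detection. More than two cultures.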

[10] = biological target: T1, Tumor necrosis factor ligand superfamily member 11 (Mus musculus); assay: Inhibition of recombinant mouse RANKL-induced NF-kappaB expression in nucleus of mouse RAW264.7 cells at 5 uM preincubated for 1 hr followed by RANKL addition measured after 24 hrs by ELISA plate analysis; assay type: cell-based
Procedure, shortened: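 Cells were pretreated 1 h with compound in α-MEM/10% FBS, then stimulated with RANKL (100 ng/mL) for 24 h. NF-κB p65 DNA binding in nuclear extracts was measured on plates coated with the response element, using primary plus tagged secondary antibody. Absorbance was read at 450 nm.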

[11] = biological target: T1, Tumor necrosis factor ligand superfamily member 11 (Mus musculus); assay: Inhibition of recombinant mouse RANKL-induced NF-kappaB expression in nuclear extracts of mouse RAW264.7 cells assessed as decrease in ratio of NFATc1 to TBP level at 5 uM preincubated for 1 hr followed by RANKL addition measured after 24 hrs by Western blot analysis relative to control; procedure, shortened: as §2

## C#Cc1cccc(-n2c(=O)oc3ccc(-c4ccc(F)cc4F)cc3c2=O)c1
[1]
  inhibition: Dose-dependent effect
[2]
  inhibition: Active
[3]
  inhibition: Active
[4]
  inhibition: Active
[5]
  inhibition: 57.5%
[6]
  viability at 24 h, 5 µM: 88.4%
[7]
  inhibition: Active

## N#Cc1cccc(-n2c(=O)oc3ccc(-c4ccc(F)cc4F)cc3c2=O)c1
[5]
  inhibition: 34%
[6]
  viability at 24 h, 5 µM: 103%

## O=c1oc2ccc(-c3ccc(F)cc3F)cc2c(=O)n1-c1ccc(C(F)(F)F)cc1
[5]
  inhibition: 16.9%
[6]
  viability at 24 h, 5 µM: 103%

## N#Cc1ccc(-n2c(=O)oc3ccc(-c4ccc(F)cc4F)cc3c2=O)cc1
[5]
  inhibition: 29.4%
[6]
  viability at 24 h, 5 µM: 108%

## O=c1oc2ccc(-c3ccc(F)cc3F)cc2c(=O)n1-c1cc(F)ccc1F
[1]
  inhibition: Dose-dependent effect
[2]
  inhibition: Active
[3]
  inhibition: Active
[4]
  inhibition: Active
[8]
  inhibition: Dose-dependent effect
[5]
  inhibition: 86.8%
[9]
  fold change (FC): 0.69
[6]
  viability at 24 h, 5 µM: 86.6%
[10]
  inhibition: Active
[7]
  inhibition: Active
[11]
  fold change (FC): 0.61

## O=c1oc2ccc(-c3ccc(F)cc3F)cc2c(=O)n1-c1ccc(Cl)cc1F
[5]
  inhibition: 19.4%
[6]
  viability at 24 h, 5 µM: 96.2%

## O=c1oc2ccc(-c3ccc(F)cc3F)cc2c(=O)n1-c1ccccc1C(F)(F)F
[5]
  inhibition: 31.6%
[6]
  viability at 24 h, 5 µM: 95.5%

## O=c1oc2ccc(-c3ccc(F)cc3F)cc2c(=O)n1-c1cccc(C(F)(F)F)c1
[1]
  inhibition: Dose-dependent effect
[5]
  inhibition: 62.9%
[6]
  viability at 24 h, 5 µM: 100%

## COc1ccc(-n2c(=O)oc3ccc(-c4ccc(F)cc4F)cc3c2=O)cc1OC
[5]
  inhibition: 21.2%
[6]
  viability at 24 h, 5 µM: 103%

## O=c1oc2ccc(-c3ccc(F)cc3F)cc2c(=O)n1-c1ccc(F)c(F)c1
[5]
  inhibition: 17.4%
[6]
  viability at 24 h, 5 µM: 72.2%

## COc1cccc(-n2c(=O)oc3ccc(-c4ccc(F)cc4F)cc3c2=O)c1
[5]
  inhibition: 30.8%
[6]
  viability at 24 h, 5 µM: 106%

## O=c1oc2ccc(-c3ccc(F)cc3F)cc2c(=O)n1-c1ccc(F)cc1F
[5]
  inhibition: 42.3%
[6]
  viability at 24 h, 5 µM: 96.5%
